In the library only some 1.6% were active in any assay of this set; here they are far more common.
FLuc inh counter: inhibits firefly luciferase, flagging false hits in luciferase inhibition screens; P08659; ATPLite firefly luciferase biochemical luminescence, 10 min; inhibition, % at 10 µM; actives 1.5% (n = 200,000); AID 1006;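 active means inhibition above about 50% when tested at 10 µM, limit read from the data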
Target sequence (P08659 whole entry, looked up): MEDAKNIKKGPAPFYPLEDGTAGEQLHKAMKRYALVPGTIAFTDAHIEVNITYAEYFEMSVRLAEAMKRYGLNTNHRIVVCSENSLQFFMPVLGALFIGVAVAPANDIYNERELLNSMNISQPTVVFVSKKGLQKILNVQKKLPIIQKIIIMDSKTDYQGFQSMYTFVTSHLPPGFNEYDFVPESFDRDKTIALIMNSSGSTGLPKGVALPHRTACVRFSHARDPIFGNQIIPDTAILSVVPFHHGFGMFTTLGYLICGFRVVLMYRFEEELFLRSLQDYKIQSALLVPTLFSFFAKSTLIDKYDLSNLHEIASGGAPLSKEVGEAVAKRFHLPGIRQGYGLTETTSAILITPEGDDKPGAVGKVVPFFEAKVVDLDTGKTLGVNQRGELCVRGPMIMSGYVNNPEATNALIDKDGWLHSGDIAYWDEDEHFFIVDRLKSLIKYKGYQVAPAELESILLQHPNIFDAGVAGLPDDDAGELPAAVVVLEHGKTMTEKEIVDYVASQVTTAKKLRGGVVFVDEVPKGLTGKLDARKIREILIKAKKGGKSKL
PPC-1+TRAIL kill: PPC-1 cancer cell killing with TRAIL present; PPC-1 cells + TRAIL, ATPLite viability luminescence; cell killing (% activity), % at 4 µM or 5 µM; actives 0.41% (n = 220,000); AID 1443;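 active means cell killing above 50% in the first pass at 4 µM, then a duplicate retest at 5 µM averaging 50% or more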;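 further: plate controls were cells with TRAIL plus DMSO for no effect and medium-only wells lacking cells for full effect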
FLuc stim CS: affects firefly luciferase, flagging false hits in luciferase stimulation screens | P08659 | ATPlite luciferase biochemical, luminescence, 10 min; 0 = ATP-free wells, 1 = DMSO control | activation factor at 10 µM | 200,000 tested, under 10 active;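 active means luciferase activation factor, scaled between plate controls, of at least 2 with compound at 10 µM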
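Assay system: Luciferase/luciferin detection reagent, cell-free biochemical luciferase assay / Also added: ATP substrate / Schedule: 10 min at ambient temperature / Measured by: luminescence measurement of luciferase light output / Benchmarks: low control with PBS replacing ATP, high control enzyme plus ATP without compound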
C8 TRAIL sens: sensitizes caspase-8 expressing cells to TRAIL | NB7+C8 cells + TRAIL, ATPlite viability luminescence | actives 1% (n = 360,000) | AID 624354 | inhibition (viability loss, TRAIL sensitization), % at 10 µM;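 active means compounds causing at least 50% loss of cell viability in the single-dose screen, relative to plate controls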
* = called active by the depositor; nt = no result shown.

SMILES	FLuc inh counter	PPC-1+TRAIL kill	FLuc stim CS	C8 TRAIL sens
O=C(NCCc1ccccc1F)c1ccc2c(c1)OCCO2	nt	nt	nt	92*
O=C(CSc1nnc(-c2ccccc2F)o1)N1CCNC1=O	nt	nt	nt	9
CCOc1ccc(NC(=O)CCc2nnc3ccc(N4CCC5(CC4)OCCO5)nn23)cc1	nt	nt	nt	-4
Cc1nc(NC(=S)NC(=O)c2ccccc2)sc1C	nt	19	nt	63*
O=C(Nc1ccc(NC(=O)c2ccco2)nc1)c1ccccn1	61*	29	0.4	42
COc1ccc(S(=O)(=O)N2CCC(C(=O)NCCC(=O)NCc3cccnc3)CC2)cc1	nt	nt	nt	-17
O=C(Nc1cccc(Oc2ccc(C(=O)O)c(C(=O)O)c2)c1)c1ccc(-c2ccccc2)cc1	nt	25	nt	54*
Cc1ccc2cc(NC(=O)c3cccc(F)c3)ccc2n1	nt	5	nt	46*
Cc1cc(N/N=C/c2ccccc2)nc(NCc2ccccc2)n1	76*	31	0.2	55*
CCC(Oc1ccccc1)C(=O)Nc1ccc(C)c(S(=O)(=O)N2CCOCC2)c1 (centres undefined)	nt	nt	nt	-4
CN1C(=O)CCC(CCC(=O)O)(c2ccccc2O)C1=O (centres undefined)	nt	nt	nt	13
Cc1cc2nc(-c3cccc(Br)c3)c(Cc3ccccc3)n2c(C)c1Br	nt	nt	nt	5
Cc1ccc(/C=N/Nc2nncc(-c3ccccc3)n2)o1	9	-1	0.9	3
COc1ccc(C(=O)NCc2nnc(SCC(=O)N3CCCC3)o2)cc1OC	nt	nt	nt	-17
Clc1ccc2nc3c4ccccc4cnn3c2c1	63*	32	0.4	40
CC(C)C(=O)Nc1cccc(-c2nc3ccccc3c(=O)o2)c1	6	35	0.9	19
COc1cccc(N=Nc2ccc3ccccc3c2O)c1	nt	nt	nt	57*
CC1(C)CC(=O)C=C(c2ccc(-c3ccc4[nH]ccc4c3)cc2)C1=O	nt	nt	nt	70*
CC(C)C[C@H](NC(=O)c1[nH]cnc1C(=O)N[C@@H](Cc1ccccc1)C(=O)OCc1ccccc1)C(=O)OCc1ccccc1	nt	nt	nt	17
O=C(CSc1ncccc1-c1nc2ccccc2[nH]1)NCc1ccco1	6	2	0.9	3
Clc1ccc(CSc2ccc(-c3ccccn3)nn2)cc1	0	10	1	15
Cc1ccc(NC(=O)/C=C/c2ccco2)nc1	62*	30	0.4	33
Cc1c(C(=O)O)cnc2cc(-c3ccc(Cl)cc3)nn12	56*	4	0.4	34
Cc1nn(-c2ccccc2Cl)c(Cl)c1/C=N/Nc1cccc(C(=O)O)c1	90*	40	0.1	78*
C/C(=N\OCC(=O)Nc1ccccc1C(=O)O)c1cccs1	21	11	0.8	2
SMILES	FLuc inh counter	PPC-1+TRAIL kill	FLuc stim CS	C8 TRAIL sens
CS(=O)(=O)Nc1cccc(NC(=O)C2Cc3c(-c4ccco4)ccnc3O2)c1 (centres undefined)	nt	nt	nt	53*
Cc1ccc(C(=O)NCCN(C)C)c(C)c1	-3	-2	1	3
CCC(=O)Nc1ccc(NC(=O)c2ccccn2)cn1	42	19	0.6	21
O=C(c1ccc(CSc2nc3ccncc3[nH]2)cc1)N1CCCCC1	68*	36	0.3	44
COc1ccc2c(=O)c(-c3ccccc3)coc2c1	70*	33	0.3	41
COC(=O)N/N=C/c1cc(Br)ccc1O	0	-5	1	1
CN(c1cccc(NC(=O)COc2ccc(Cl)cc2Cl)c1)S(C)(=O)=O	69*	36	0.3	57*
CC1=C/C(=N\NC(=S)Nc2cccnc2)CC(C)(C)C1	6	-1	0.9	5
COC(=O)C1C(=O)c2c([nH]c(C(=O)OC3CCCC3)c2C)CC1C (centres undefined)	56*	37	0.4	47
CCOc1nc(-c2ccc(OC)cc2)ccc1-c1noc(-c2ccncc2)n1	-2	-21	1	-3
N#Cc1ccc(/C=C/C(=O)c2ccco2)cc1	10	18	0.9	-14
COc1ccc(Cn2c(/C=C/c3ccccc3)nc3ccccc32)cc1	50*	26	0.5	48
CCc1nc(N)nc(N)c1-c1ccc(Cl)cc1	-8	24	1.1	81*
CCOC(=O)/C(C#N)=C/c1cc(C)n(-c2ccc(C)cc2)c1C	42	14	0.6	28
CC(=O)c1ccc(N2CCN(c3ccc4cc(S(=O)(=O)N5CCC(C)CC5)ccc4n3)CC2)cc1	nt	nt	nt	60*
CCCCn1c(N)c(N(CC(C)C)C(=O)CSc2nnc(C)n2-c2ccccc2)c(=O)[nH]c1=O	nt	nt	nt	-22
Cc1noc(C)c1C(=O)Nc1cccnc1	-6	7	1.1	-10
CC(C)(C)c1ccc(-c2cn(-c3ccc(Br)cc3)c3[n+]2CCCS3)cc1	-5	49	1.1	55*
